Experimental data taken from article PMC4789169 (Bioorganic & medicinal chemistry, 2016).
Read-outs that look alike come from different tables or passages of the source. Blank lines part the entries; values can stand above or below the molecule they belong to.

Columns and labels:
[1] = system: Ovarian OVCAR-3; conditions: read-out: Cytotoxicity (GI50, μM) Ovarian OVCAR-3; NCI-60; cited from earlier work
[2] = target: T1, recombinant Top1 (Homo sapiens, UniProt P11387); set-up: key to the marks not given beside the values; conditions: score relative to 1 μM camptothecin (1); cited from earlier work
T1 sequence (P11387 1-765): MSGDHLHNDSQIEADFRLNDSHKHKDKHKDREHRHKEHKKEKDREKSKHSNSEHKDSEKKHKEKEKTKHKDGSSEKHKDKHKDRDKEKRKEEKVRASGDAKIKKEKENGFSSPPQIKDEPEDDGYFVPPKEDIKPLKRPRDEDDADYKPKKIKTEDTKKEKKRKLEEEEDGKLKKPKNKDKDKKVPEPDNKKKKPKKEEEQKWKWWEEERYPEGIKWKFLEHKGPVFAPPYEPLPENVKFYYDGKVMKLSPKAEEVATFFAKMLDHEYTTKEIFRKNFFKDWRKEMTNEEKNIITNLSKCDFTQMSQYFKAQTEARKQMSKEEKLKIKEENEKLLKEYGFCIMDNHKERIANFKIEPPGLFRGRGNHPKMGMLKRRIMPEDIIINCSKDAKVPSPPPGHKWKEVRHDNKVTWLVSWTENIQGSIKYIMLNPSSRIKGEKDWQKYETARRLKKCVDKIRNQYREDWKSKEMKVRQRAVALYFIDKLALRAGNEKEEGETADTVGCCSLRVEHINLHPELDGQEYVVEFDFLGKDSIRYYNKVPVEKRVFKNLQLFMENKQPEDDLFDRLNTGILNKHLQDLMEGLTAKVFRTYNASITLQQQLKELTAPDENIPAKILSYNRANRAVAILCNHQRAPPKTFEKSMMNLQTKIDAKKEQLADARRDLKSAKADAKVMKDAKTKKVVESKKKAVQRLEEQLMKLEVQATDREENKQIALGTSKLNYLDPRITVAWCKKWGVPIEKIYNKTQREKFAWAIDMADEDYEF

[3] = system: Renal SN12C; conditions: read-out: Cytotoxicity (GI50, μM) Renal SN12C; NCI-60; cited from earlier work
[4] = system: Lung HOP-62; conditions: read-out: Cytotoxicity (GI50, μM) Lung HOP-62; NCI-60; cited from earlier work
[5] = system: Colon HCT-116; conditions: read-out: Cytotoxicity (GI50, μM) Colon HCT-116; NCI-60; cited from earlier work
[6] = system: CNS SF-539; conditions: read-out: Cytotoxicity (GI50, μM) CNS SF-539; NCI-60; cited from earlier work
[7] = system: Prostate DU-145; conditions: read-out: Cytotoxicity (GI50, μM) Prostate DU-145; NCI-60; cited from earlier work
[8] = system: Melanoma UACC-62; conditions: read-out: Cytotoxicity (GI50, μM) Melanoma UACC-62; NCI-60; cited from earlier work
[9] = cited from earlier work
[10] = target: T1, recombinant Top1; assay: Top1-mediated DNA cleavage assay; assay type: biochemical; conditions: for Top1 Cleavage: score relative to 1 μM camptothecin (1), tested at 0.1, 1, 10, 100 μM
[11] = system: all 60 cell lines (NCI-60 human tumor cell line screen); assay: NCI-60 GI50 mean graph midpoint; assay type: cell-based; conditions: read-out: Cytotoxicity (GI50, μM) MGM
Procedure, shortened: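 Compounds were first screened at a single 10 μM dose across NCI-60 lines. Those with low enough averaged growth percent advanced to a five-concentration assay (10⁻⁸–10⁻⁴ M). […] Values beyond the range were recorded as the minimum or maximum tested concentration. MGM is the average GI50 over all 60 lines.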

Structure (SMILES): COc1cc2c3c(n(CCCN4CCOCC4)c(=O)c2cc1OC)-c1cc2c(cc1C3=O)OCO2 [Compound 4, indotecan]
- GI50 [1]: 74.1 µM
- Top1 Cleavage [2]: ++++
- GI50 [3]: 0.813 µM
- GI50 [4]: 1.78 µM
- GI50 [5]: 1.15 µM
- GI50 [6]: 0.04 µM
- GI50 [7]: 0.155 µM
- GI50 [8]: 0.03 µM

Structure (SMILES): COc1cc2c3c(n(CCCn4ccnc4)c(=O)c2cc1OC)-c1cc2c(cc1C3=O)OCO2 [Compound 5, indimitecan]
- GI50 [1]: 0.085 µM
- Top1 Cleavage [2]: ++++
- GI50 [3]: < 0.01 µM
- GI50 [4]: < 0.01 µM
- GI50 [5]: < 0.01 µM
- GI50 [6]: 0.037 µM
- Metabolism in the presence of human liver microsomes [9]: oxidative demethylation of the 2-methoxy group
- GI50 [7]: < 0.01 µM
- GI50 [8]: < 0.01 µM

Structure (SMILES): COc1cc2c3c(n(CCCNCCO)c(=O)c2cc1OC)-c1cc2c(cc1C3=O)OCO2 [Compound 6, MJ-III-65]
- Top1 Cleavage [2]: ++++
- GI50 [7]: 0.02 µM
- GI50 [8]: 0.03 µM

- Top1 Cleavage [10]: ++++
Structure (SMILES): O=C1c2cc3c(cc2-c2c1c1ccc(F)cc1c(=O)n2C[C@H](O)CO)OCO3 [Compound 21, (S)-3-Fluoro-6-(2,3-dihydroxypropyl)-8,9-methylenedioxy-5H-indeno[1,2-c]isoquinoline-5,11(6H)-dione]

- Top1 Cleavage [10]: ++ (++, between 50 and 75% activity)
Structure (SMILES): O=C1c2cc3c(cc2-c2c1c1ccc(Cl)cc1c(=O)n2C[C@H](O)CO)OCO3 [Compound 22, (S)-3-Chloro-6-(2,3-dihydroxypropyl)-8,9-methylenedioxy-5H-indeno[1,2-c]isoquinoline-5,11(6H)-dione]

- Top1 Cleavage [10]: ++ (++, between 50 and 75% activity)
Structure (SMILES): O=C1c2cc3c(cc2-c2c1c1ccc(F)cc1c(=O)n2C[C@H](O)[C@@H](O)[C@H](O)CO)OCO3 [Compound 23, (2′S,3′R,4′R)-3-Fluoro-5,6-dihydro-6-(2′,3′,4′,5′-tetrahydroxypentyl)-8,9-methylenedioxy-5,11-dioxo-11H-indeno[1,2-c]isoquinoline]

- Top1 Cleavage [10]: + (+, between 20 and 50% activity)
Structure (SMILES): O=C1c2cc3c(cc2-c2c1c1ccc(Cl)cc1c(=O)n2C[C@H](O)[C@H](O)[C@H](O)CO)OCO3 [Compound 24, (2′S,3′S,4′R)-3-Chloro-5,6-dihydro-6-(2′,3′,4′,5′-tetrahydroxypentyl)-8,9-methylenedioxy-5,11-dioxo-11H-indeno[1,2-c]isoquinoline]

- Top1 suppression activity ([10]; high drug concentration (100 μM), band density at several cleavage sites decreases): suppress Top1-mediated DNA cleavage
- Top1 Cleavage [10]: +++ (+++, between 75 and 95% activity)
Structure (SMILES): O=C1c2cc3c(cc2-c2c1c1ccc(F)cc1c(=O)n2CCCn1ccnc1)OCO3 [Compound 25, 3-Fluoro-6-(3-(1H-imidazol-1-yl)propyl)-8,9-methylenedioxy-5,11-dioxo-11H-indeno[1,2-c]isoquinoline]
- GI50 [11]: ≤ 0.011 µM

- Top1 Cleavage [10]: ++ (++, between 50 and 75% activity)
Structure (SMILES): O=C1c2cc3c(cc2-c2c1c1ccc(Cl)cc1c(=O)n2CCCn1ccnc1)OCO3 [Compound 26, 3-Chloro-6-(3-(1H-imidazol-1-yl)propyl)-8,9-methylenedioxy-5,11-dioxo-11H-indeno[1,2-c]isoquinoline]

- Top1 Cleavage [10]: + (+, between 20 and 50% activity)
Structure (SMILES): O=C(O)C(F)(F)F.O=C1c2cc3c(cc2-c2c1c1ccc(F)cc1c(=O)n2CCCN1CCOCC1)OCO3 [Compound 27, 3-Fluoro-5,6-dihydro-6-(3-morpholinopropyl)-8,9-methylenedioxy-5,11-dioxo-11H-indeno[1,2-c]isoquinoline Trifluoroacetate]

- Top1 Cleavage [10]: + (+, between 20 and 50% activity)
Structure (SMILES): O=C(O)C(F)(F)F.O=C1c2cc3c(cc2-c2c1c1ccc(Cl)cc1c(=O)n2CCCN1CCOCC1)OCO3 [Compound 28, 3-Chloro-5,6-dihydro-6-(3-morpholinopropyl)-8,9-methylenedioxy-5,11-dioxo-11H-indeno[1,2-c]isoquinoline Trifluoroacetate]

- Top1 Cleavage [10]: ++ (++, between 50 and 75% activity)
Structure (SMILES): O=C1c2cc3c(cc2-c2c1c1cc(F)c(F)cc1c(=O)n2C[C@H](O)CO)OCO3 [Compound 37, (S)-2,3-Difluoro-6-(2,3-dihydroxypropyl)-8,9-methylenedioxy-5,11-dioxo-11H-indeno[1,2-c]isoquinoline]

- Top1 Cleavage [10]: + (+, between 20 and 50% activity)
Structure (SMILES): O=C1c2cc3c(cc2-c2c1c1cc(F)c(F)cc1c(=O)n2CCCn1ccnc1)OCO3 [Compound 38, 2,3-Difluoro-6-(3-(1H-imidazol-1-yl)propyl)-8,9-methylenedioxy-5,11-dioxo-11H-indeno[1,2-c]isoquinoline]
- GI50 [11]: 0.03 µM

- Top1 Cleavage [10]: ++ (++, between 50 and 75% activity)
Structure (SMILES): O=C1c2cc3c(cc2-c2c1c1cc(Cl)c(Cl)cc1c(=O)n2C[C@H](O)CO)OCO3 [Compound 45, (S)-2,3-Dichloro-6-(2,3-dihydroxypropyl)-8,9-methylenedioxy-5,11-dioxo-11H-indeno[1,2-c]isoquinoline]

- Top1 Cleavage [10]: + (+, between 20 and 50% activity)
Structure (SMILES): O=C1c2cc3c(cc2-c2c1c1cc(Cl)c(Cl)cc1c(=O)n2CCCn1ccnc1)OCO3 [Compound 46, 2,3-Dichloro-6-(3-(1H-imidazol-1-yl)propyl)-8,9-methylenedioxy-5,11-dioxo-11H-indeno[1,2-c]isoquinoline]
